Assay [1] addresses T1, Free fatty acid receptor 4 (Homo sapiens) (UniProt Q5NUL3).
T1 sequence (whole entry): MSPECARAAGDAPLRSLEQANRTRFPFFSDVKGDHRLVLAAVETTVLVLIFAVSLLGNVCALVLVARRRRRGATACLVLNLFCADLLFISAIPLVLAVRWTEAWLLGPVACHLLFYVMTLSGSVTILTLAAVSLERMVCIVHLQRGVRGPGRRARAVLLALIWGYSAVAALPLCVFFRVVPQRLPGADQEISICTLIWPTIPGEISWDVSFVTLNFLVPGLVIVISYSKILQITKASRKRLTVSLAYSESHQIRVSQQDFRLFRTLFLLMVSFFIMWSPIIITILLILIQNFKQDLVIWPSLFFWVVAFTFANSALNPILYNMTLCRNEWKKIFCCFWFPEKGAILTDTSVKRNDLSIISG
Put plainly: Agonist activity at human GPR120-G-alpha-16 fusion protein expressed in Flp-in HEK293 cells assessed as effect on intracellular calcium concentration at 10 uM by FLIPR assay relative to […]. The class given is functional, cell-based. The procedure, abridged: (§1)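 FLIPR fluorometric measurement of intracellular Ca2+ in HEK293 cells expressing human GPR40 or human GPR120. Test compound at 10 µM; response expressed as percent of that evoked by 10 µM α-linolenic acid reference. Means of at least three experiments.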
For orientation: A change in cytosolic calcium serves as a functional read-out for many receptors and channels.

The target of assay [2] is T2, Free fatty acid receptor 1 (Homo sapiens, UniProt O14842). Put plainly: Agonist activity at human GPR40 expressed in T-REx HEK293 cells assessed as effect on intracellular calcium concentration at 10 uM by FLIPR assay relative to […]. It counts as functional, cell-based. The procedure, abridged:
as §1

Assay [3] addresses T3, Free fatty acid receptor 4 (Homo sapiens, UniProt Q5NUL3).
T3 sequence (Q5NUL3 whole entry): T1 sequence (whole entry)
Put plainly: Agonist activity at human GPR120-G-alpha-16 fusion protein expressed in Flp-in HEK293 cells assessed as effect on intracellular calcium concentration by FLIPR assay. It counts as functional, cell-based. The procedure, abridged: (§2)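 Intracellular Ca2+ rise read by FLIPR in HEK293 cells expressing human GPR120 or human GPR40; EC50 values derived from concentration–response, means of at least three experiments.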

Assay [4] deals with T2, Free fatty acid receptor 1. Put plainly: Agonist activity at human GPR40 expressed in T-REx HEK293 cells assessed as effect on intracellular calcium concentration by FLIPR assay. It counts as functional, cell-based. The procedure, abridged: as §2
Another assay has as its system HEK293. The assay is described as follows: Agonist activity at PPAR expressed in HEK293 cells at 10 to 100 uM after 12 to 16 hrs by luciferase-beta galactosidase transactivation assay. It counts as functional, cell-based.
The species named for the next assay is Homo sapiens. Put plainly: Selectivity index, ratio of EC50 for human GPR40 to EC50 for human GPR120. The procedure, abridged:
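Selectivity index computed as EC50 at GPR40 divided by EC50 at GPR120, both from FLIPR Ca2+ assays in HEK293 cells expressing each human receptor; EC50 means of at least three experiments.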

The record followed here is ChEMBL document CHEMBL1140222, “Identification of G protein-coupled receptor 120-selective agonists derived from PPARgamma agonists” (J Med Chem, 2008).

Activity calls are given as the source filed them. No cut-off for these calls is given here.

T2 sequence (O14842 whole entry): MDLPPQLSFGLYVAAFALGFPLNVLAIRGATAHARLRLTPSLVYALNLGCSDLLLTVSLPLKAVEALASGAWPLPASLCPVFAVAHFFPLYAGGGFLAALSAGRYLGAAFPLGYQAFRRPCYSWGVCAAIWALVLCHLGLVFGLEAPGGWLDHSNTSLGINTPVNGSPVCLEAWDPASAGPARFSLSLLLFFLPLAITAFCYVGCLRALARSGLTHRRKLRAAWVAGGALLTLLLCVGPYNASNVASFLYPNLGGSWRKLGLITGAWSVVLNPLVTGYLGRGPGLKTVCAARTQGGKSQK

In the case of `O=C(O)CCCc1ccc(OCCN(c2ccccc2)c2ccccn2)cc1`, the Activity in assay [1] worked out at 115%; in assay [2], 26%. For the same compound, the figures for the EC50 in assay [3] and in assay [4] were 1.2 µM and 19 µM, respectively. Moreover, the outcome in the assay on HEK293 was inactive. Also, the Ratio EC50 in the assay filed under Homo sapiens turned out to be 16.
Consider `CN(CCOc1ccc(CCC(=O)O)cc1)c1ccccn1`, for which the Activity in assay [1] was 0%; in assay [2], 58%.
For the compound `Cc1ccc(N(CCOc2ccc(CCCC(=O)O)cc2)c2ccccn2)cc1`, the Activity in assay [1] worked out at 78%; in assay [2], 26%.
In the case of `O=C(O)CCCc1ccc(OCCN(c2ccccc2)c2ccccc2)cc1`, the Activity was determined as 88% in assay [1] and 21% in assay [2].
Regarding `O=C(O)CCc1ccc(OCCN(c2ccccc2)c2ccccn2)cc1`, the Activity in assay [1] is 56%; in assay [2] it was 98%.
The corresponding values for `O=C(O)CCCc1ccc(OCCN(c2ccccc2)c2cccc(Cl)n2)cc1` are 70% and 32%.
Turning to `O=C(O)CCCc1ccc(OCCN(c2ccccc2)c2nc3ccccc3o2)cc1`, the Activity in assay [1] turned out to be 43%; in assay [2], 8%.
The corresponding values for `Cc1cccc(N(CCOc2ccc(CCCC(=O)O)cc2)c2ccccc2)n1` are 81% and 34%.
With `O=C(O)CCCc1ccc(OCCN(c2cccc(F)c2)c2ccccn2)cc1`, the Activity in assay [1] came to 71%; in assay [2] it was 33%.
As to `CCCCN(CCOc1ccc(CCC(=O)O)cc1)c1ccccn1`, the Activity in assay [1] was 33%; in assay [2] it was 215%.
As for `O=C(O)CCCc1ccc(OCCN(c2ccccc2)c2nccs2)cc1`, the values for the Activity in assay [1] and in assay [2] were 106% and 30%, respectively. The 50% effective concentration (EC50) in assay [3] is 1.7 µM; in assay [4], 21 µM. For the same compound, the Ratio EC50 in the assay filed under Homo sapiens worked out at 12.
In the case of `O=C(O)CCCc1ccc(OCCN(c2ccccc2)c2nc3ccccc3s2)cc1`, the values for the Activity in assay [1] and in assay [2] were 73% and 32%, respectively.
On to `CCN(CCOc1ccc(CCC(=O)O)cc1)c1ccccn1`, for which the values for the Activity in assay [1] and in assay [2] were 45% and 147%, respectively.
The corresponding values for `Cc1ccnc(N(CCOc2ccc(CCCC(=O)O)cc2)c2ccccc2)c1` are 81% and 43%.
The corresponding values for `O=C(O)CCCCc1ccc(OCCN(c2ccccc2)c2ccccn2)cc1` are 58% and 99%.
Taken in the same sequence, the figures for `O=C(O)CCCc1ccc(OCCN(c2ccc3ccccc3c2)c2ccccn2)cc1` were 37% and 27%.
Consider `CC/C=C\C/C=C\C/C=C\CCCCCCCC(=O)O` [LINOLENIC ACID], for which the Activity in assay [1] and in assay [2] was 100% in each case. Moreover, the figures for the EC50 in assay [3] and in assay [4] were 2.6 µM and 5.2 µM, respectively. The Ratio EC50 in the assay filed under Homo sapiens is 2.
For `CCCCCCCN(CCOc1ccc(CCC(=O)O)cc1)c1ccccn1`, the Activity in assay [1] was 0%; in assay [2], 99%.
The corresponding values for `O=C(O)CCc1ccc(OCCN(c2ccccn2)c2ccccn2)cc1` are 0% and 0%.
Taken in the same sequence, the figures for `O=C(O)CCCc1ccc(OCCN(c2ccc(F)cc2)c2ccccn2)cc1` were 59% and 23%.
The corresponding values for `CCCCN(CCOc1ccc(CCCC(=O)O)cc1)c1ccccn1` are 41% and 10%.
Regarding `CCCCCCCCCN(CCOc1ccc(CCC(=O)O)cc1)c1ccccn1`, the Activity in assay [1] is 0%; in assay [2], 121%.
The corresponding values for `CCCCCCN(CCOc1ccc(CCC(=O)O)cc1)c1ccccn1` are 31% and 104%.
`CCCN(CCOc1ccc(CCC(=O)O)cc1)c1ccccn1`: the values for the Activity in assay [1] and in assay [2] were 57% and 125%, respectively.
With `O=C(O)CCCc1ccc(OCCN(c2ccccc2)c2cc(Cl)ccn2)cc1`, the Activity was 100% in assay [1] and 68% in assay [2].
Taken in the same sequence, the figures for `O=C(O)CCCc1ccc(OCCN(c2cccnc2)c2ccccn2)cc1` were 65% and 1%.
The corresponding values for `O=C(O)CCCc1ccc(OCCN(Cc2ccccc2)c2ccccn2)cc1` are 56% and 26%.

As usually defined, the EC50 is the midpoint of the concentration-response curve.
